Laboratory results published in ChEMBL document CHEMBL4359826, “Preparation of bivalent agonists for targeting the mu opioid and cannabinoid receptors” (Eur J Med Chem, 2019).
Active and inactive are the calls of the source.

Key:
Cannabinoid receptor [1] = molecular target: T1, Cannabinoid receptor (Rattus norvegicus, UniProt Q9QZN9+P20272); assay: Displacement of [3H]JWH-018 from CB1R/CB2R in Wistar rat brain membranes after 60 mins by liquid scintillation analysis; format: cell membranes
[2] = molecular target: Mu-type opioid receptor (Rattus norvegicus) (UniProt P33535); assay: Antagonist activity at MOR in Wistar rat brain membranes at 10 uM in presence of oxycodone after 60 mins by [35S]-GTPgammaS binding assay relative to control; format: functional, cell membranes
Method in brief: (§1)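 Rat brain membranes (30 µg protein/tube) incubated 60 min at 30 °C with 0.05 nM [35S]GTPγS and ligand at 10^-10–10^-5 M. Buffer: 50 mM Tris-HCl pH 7.4 with 30 µM GDP, 100 mM NaCl, 3 mM MgCl2, 1 mM EGTA. Nonspecific binding taken with 10 µM GTPγS; basal set as 100%. Filtration and scintillation counting; n≥3.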

[3] = molecular target: Cannabinoid receptor (Rattus norvegicus) (UniProt Q9QZN9+P20272); assay: Antagonist activity at CB1R/CB2R in Wistar rat brain membranes at 10 uM in presence of JWH-018 after 60 mins by [35S]-GTPgammaS binding assay relative to control; format: functional, cell membranes
Method in brief: as §1, with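 “EGTA. […]” for “EGTA.”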

Rattus norvegicus [4] = organism: Rattus norvegicus; conditions: Wistar, Brain, Membranes, at 10 µM
[5] = molecular target: Delta-type opioid receptor (Rattus norvegicus, UniProt P33533); assay: Displacement of [3H]Ile5,6-deltorphin-2 from DOR in Wistar rat brain membranes after 60 mins by liquid scintillation analysis; format: cell membranes
[6] = molecular target: Kappa-type opioid receptor (Cavia porcellus, UniProt P41144); format: cell membranes, Brain, Membranes
Mu-type opioid receptor = Mu-type opioid receptor (Rattus norvegicus, UniProt P33535); assay: Displacement of [3H]DAMGO from MOR in Wistar rat brain membranes after 60 mins by liquid scintillation analysis; format: cell membranes
[7] = molecular target: Mu-type opioid receptor (Rattus norvegicus) (UniProt P33535); assay: Antagonist activity at MOR in Wistar rat brain membranes at 10 uM in presence of Tyr-D-Ala-Gly-Phe-NH2 after 60 mins by [35S]-GTPgammaS binding assay relative to control; format: functional, cell membranes; method in brief: as §1
Rattus norvegicus [8] = organism: Rattus norvegicus; assay: Antagonist activity at MOR/CB1R/CB2R in Wistar rat brain membranes at 10 uM in presence of (S)-N-((2R,8S)-18-(3-(1-naphthoyl)-1H-indol-1-yl)-8-benzyl-3,6,9,12-tetraoxo-4,7,10,13-tetraazaoctadecan-2-yl)-2-amino-3-(4-hydroxyphenyl)propanamide after 60 mins by liquid scintillation analysis relative to control; format: cell membranes
Method in brief: as §1, with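 “EGTA. […]” for “EGTA.”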

Rattus norvegicus [9] = organism: Rattus norvegicus; assay: Antagonist activity at MOR/CB1R/CB2R in Wistar rat brain membranes at 10 uM in presence of N-[6-[[2-[[(4R,4aS,7aR,12bS)-4a-hydroxy-9-methoxy-3-methyl-2,4,5,6,7a,13-hexahydro-1H-4,12-methanobenzofuro[3,2-e]isoquinoline-7-ylidene]amino]oxyacetyl]amino]hexyl]-6-[3-(naphthalene-1-carbonyl)indol-1-yl]hexanamide after 60 mins by [35S]-GTPgammaS binding assay relative to control; format: cell membranes
Method in brief: as §1, with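 “EGTA. […]” for “EGTA.”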

Cannabinoid receptor [10] = molecular target: T1, Cannabinoid receptor; format: cell membranes, Wistar, Brain, Membranes
Rattus norvegicus [11] = assay: Effect on nociception of the contralateral paw in rat model of sodium iodoacetate-induced osteoarthritis paw withdrawal threshold in late phase at 20 ug administered as intrathecal injection measured after 60 to 90 mins by Von Frey test (reference value: 43 +/- 3.4 g); format: organism-based; conditions: in vivo, icv_or_intrathecal
Rattus norvegicus [12] = assay: Antiallodynic activity in sodium iodoacetate-induced rat model of osteoarthritis assessed as reduction in maximum effect in late phase at 20 ug administered as intrathecal injection measured up to 60 to 90 mins by Von Frey test; format: functional, organism-based
Rattus norvegicus [13] = assay: Effect on nociception of the contralateral paw in rat model of sodium iodoacetate-induced osteoarthritis paw withdrawal threshold in early phase at 20 ug administered as intrathecal injection measured up to 45 mins by Von Frey test (reference value: 44 +/- 2.4 g); format: organism-based; conditions: in vivo, icv_or_intrathecal, 0.75 h
Rattus norvegicus [14] = assay: Antiallodynic activity in sodium iodoacetate-induced rat model of osteoarthritis assessed as increase in maximum effect in early phase at 20 ug administered as intrathecal injection measured up to 45 mins by Von Frey test; format: functional, organism-based
[15] = molecular target: T2, Cannabinoid receptor 2 (Rattus norvegicus) (UniProt Q9QZN9); assay: Displacement of [3H]JWH-018 from CB2R in Wistar rat brain membranes at 10 uM after 60 mins by liquid scintillation analysis relative to control; format: cell membranes
T2 sequence (whole entry): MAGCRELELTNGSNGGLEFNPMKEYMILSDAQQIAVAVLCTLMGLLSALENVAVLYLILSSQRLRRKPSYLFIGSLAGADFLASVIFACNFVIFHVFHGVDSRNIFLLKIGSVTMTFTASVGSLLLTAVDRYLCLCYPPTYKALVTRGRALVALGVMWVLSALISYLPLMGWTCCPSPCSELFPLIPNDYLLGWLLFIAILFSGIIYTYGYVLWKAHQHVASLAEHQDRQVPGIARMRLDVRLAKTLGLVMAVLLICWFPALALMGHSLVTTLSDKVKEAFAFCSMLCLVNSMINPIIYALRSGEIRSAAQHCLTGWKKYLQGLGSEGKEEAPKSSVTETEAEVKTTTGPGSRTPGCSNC
Method in brief: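 Whole rat brain membranes (cerebellum removed; 0.3–0.5 mg/mL protein) in 50 mM Tris-HCl pH 7.4 with 2.5 mM EGTA, 5 mM MgCl2 and 0.5 mg/mL fatty-acid-free BSA, 30 °C. Kinetics used 0.6 nM [3H]JWH-018: association over 0–90 min, dissociation started with 10 µM JWH-018 after 60 min. Saturation over 0.5–35 nM. Competitors at 10^-11–10^-5 M, 60 min. Nonspecific binding with 10 µM JWH-018. Filtration onto PEI-soaked GF/B filters; n≥3.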

Cannabinoid receptor (Rattus norvegicus), sequence (P20272 whole entry, looked up, one chain of several): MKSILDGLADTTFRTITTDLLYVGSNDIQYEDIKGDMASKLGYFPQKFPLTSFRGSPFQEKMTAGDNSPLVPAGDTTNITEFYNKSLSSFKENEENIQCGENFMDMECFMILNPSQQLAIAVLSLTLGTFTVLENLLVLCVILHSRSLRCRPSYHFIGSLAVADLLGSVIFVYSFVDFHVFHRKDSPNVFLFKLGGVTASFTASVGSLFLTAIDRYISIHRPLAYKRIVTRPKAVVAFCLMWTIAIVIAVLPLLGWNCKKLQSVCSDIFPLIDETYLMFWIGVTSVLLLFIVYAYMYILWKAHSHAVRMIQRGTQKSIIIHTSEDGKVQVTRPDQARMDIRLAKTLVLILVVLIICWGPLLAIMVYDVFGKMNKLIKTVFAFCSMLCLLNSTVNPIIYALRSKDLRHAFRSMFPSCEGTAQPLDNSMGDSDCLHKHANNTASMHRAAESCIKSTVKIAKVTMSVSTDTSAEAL
Mu-type opioid receptor (Rattus norvegicus), sequence (P33535 whole entry): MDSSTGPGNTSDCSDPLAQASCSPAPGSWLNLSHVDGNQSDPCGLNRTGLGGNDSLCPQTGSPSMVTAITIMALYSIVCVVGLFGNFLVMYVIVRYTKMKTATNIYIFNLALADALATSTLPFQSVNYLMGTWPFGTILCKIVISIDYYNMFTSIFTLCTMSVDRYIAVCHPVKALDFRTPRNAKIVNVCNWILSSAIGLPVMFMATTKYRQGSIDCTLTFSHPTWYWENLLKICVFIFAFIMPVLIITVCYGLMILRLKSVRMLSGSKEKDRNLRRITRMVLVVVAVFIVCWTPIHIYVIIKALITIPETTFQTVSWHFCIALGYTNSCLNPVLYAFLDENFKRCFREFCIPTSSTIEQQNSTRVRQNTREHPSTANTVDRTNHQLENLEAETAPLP
Delta-type opioid receptor, sequence (P33533 whole entry): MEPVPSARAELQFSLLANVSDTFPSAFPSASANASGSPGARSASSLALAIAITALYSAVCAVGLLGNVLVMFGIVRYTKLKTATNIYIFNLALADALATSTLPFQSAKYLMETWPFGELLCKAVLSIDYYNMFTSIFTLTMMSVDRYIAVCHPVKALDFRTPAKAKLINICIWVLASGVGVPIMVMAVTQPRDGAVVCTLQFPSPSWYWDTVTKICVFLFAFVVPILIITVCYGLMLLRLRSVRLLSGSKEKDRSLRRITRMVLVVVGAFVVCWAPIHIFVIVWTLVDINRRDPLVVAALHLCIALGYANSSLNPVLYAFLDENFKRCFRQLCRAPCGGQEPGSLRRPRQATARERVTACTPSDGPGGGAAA
Kappa-type opioid receptor, sequence (P41144 whole entry): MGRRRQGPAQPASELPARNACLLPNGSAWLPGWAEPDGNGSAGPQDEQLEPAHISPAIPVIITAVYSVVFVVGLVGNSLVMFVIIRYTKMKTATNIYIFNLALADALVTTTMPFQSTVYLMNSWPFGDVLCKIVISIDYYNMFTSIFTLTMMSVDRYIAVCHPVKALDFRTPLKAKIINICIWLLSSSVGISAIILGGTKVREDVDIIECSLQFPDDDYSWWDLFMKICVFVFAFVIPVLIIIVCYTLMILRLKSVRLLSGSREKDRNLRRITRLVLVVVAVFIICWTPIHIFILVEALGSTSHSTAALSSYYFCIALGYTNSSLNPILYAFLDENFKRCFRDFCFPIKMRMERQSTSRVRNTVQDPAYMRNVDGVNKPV
Mu-type opioid receptor, sequence (P33535 whole entry): as the sequence (P33535 whole entry) above

| Compound | Ki (Cannabinoid receptor [1]) | Emax [2] | Emax [3] | Emax (Rattus norvegicus [4]) | Ki [5] | Ki [6] | Ki (Mu-type opioid receptor) | Emax [7] | Emax (Rattus norvegicus [8]) | Emax (Rattus norvegicus [9]) | Ki (Cannabinoid receptor [10]) | Activity (Rattus norvegicus [11]) | Activity (Rattus norvegicus [12]) | Activity (Rattus norvegicus [13]) | Activity (Rattus norvegicus [14]) | Activity [15] |
| --- | --- | --- | --- | --- | --- | --- | --- | --- | --- | --- | --- | --- | --- | --- | --- | --- |
| COc1ccc2c3c1O[C@H]1/C(=N\OCC(=O)NCCCOCCOCCOCCCNC(=O)CCCCCn4cc(C(=O)c5cccc6ccccc56)c5ccccc54)CC[C@@]4(O)[C@@H](C2)N(C)CC[C@]314 | 183 nM | 100% | 110% | 99% | 386 nM | 186 nM | 20 nM | 97% | 99% | 101% | 78 nM |  |  |  |  |  |
| COc1ccc2c3c1O[C@H]1C(=O)CC[C@@]4(O)[C@@H](C2)N(C)CC[C@]314 [OXYCODONE] |  |  |  |  |  |  |  |  |  |  |  | 40 g | Active | 43 g | Active |  |
| Cc1c(C(=O)NN2CCCCC2)nn(-c2ccc(Cl)cc2Cl)c1-c1ccc(Cl)cc1 |  |  | 100% |  |  |  |  |  |  |  |  |  |  |  |  |  |
| COc1ccc(C(=O)c2c(C)n(CCN3CCOCC3)c3cc(I)ccc23)cc1 | 27 nM |  | 100% |  |  |  |  |  |  |  |  |  |  |  |  | 70% |
| COc1ccc2c3c1O[C@H]1/C(=N\OCC(=O)NCCNC(=O)CCCCCn4cc(C(=O)c5cccc6ccccc56)c5ccccc54)CC[C@@]4(O)[C@@H](C2)N(C)CC[C@]314 | 255 nM | 101% | 107% | 100% | 623 nM | 337 nM | 33 nM | 102% | 103% | 102% | 9.3 nM |  |  |  |  |  |
